Experimental findings from ChEMBL document CHEMBL1143741, “Sirtuin 2 inhibitors rescue alpha-synuclein-mediated toxicity in models of Parkinson's disease” (Science, 2007) are described below.

The source made the active and inactive calls. The rule behind the calls is not given here.

Assay [1] addresses T1, NAD-dependent protein deacetylase sirtuin-2 (Homo sapiens, UniProt Q8IXJ6).
T1 sequence (Q8IXJ6 whole entry): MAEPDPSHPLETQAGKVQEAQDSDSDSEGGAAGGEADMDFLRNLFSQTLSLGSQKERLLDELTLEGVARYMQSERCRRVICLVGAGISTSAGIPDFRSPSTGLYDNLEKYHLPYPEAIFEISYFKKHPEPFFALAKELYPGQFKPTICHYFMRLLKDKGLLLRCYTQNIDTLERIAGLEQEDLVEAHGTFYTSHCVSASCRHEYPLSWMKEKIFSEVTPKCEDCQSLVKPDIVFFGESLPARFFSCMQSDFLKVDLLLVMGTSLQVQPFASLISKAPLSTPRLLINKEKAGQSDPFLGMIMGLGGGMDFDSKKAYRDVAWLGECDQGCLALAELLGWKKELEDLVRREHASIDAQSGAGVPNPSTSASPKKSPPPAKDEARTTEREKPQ
The assay is described as follows: Inhibition of human recombinant SIRT2 using fluorescent peptide substrate by fluorescent assay. The method, boiled down:
(§1)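 Recombinant human SIRT1 or SIRT2 tested in an in vitro fluorometric deacetylation assay. Dose-response inhibition profiles were run, and IC50 was calculated from them.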

For assay [2], the target named is T2, NAD-dependent protein deacetylase sirtuin-3, mitochondrial (Homo sapiens, UniProt Q9NTG7).
T2 sequence (Q9NTG7 whole entry): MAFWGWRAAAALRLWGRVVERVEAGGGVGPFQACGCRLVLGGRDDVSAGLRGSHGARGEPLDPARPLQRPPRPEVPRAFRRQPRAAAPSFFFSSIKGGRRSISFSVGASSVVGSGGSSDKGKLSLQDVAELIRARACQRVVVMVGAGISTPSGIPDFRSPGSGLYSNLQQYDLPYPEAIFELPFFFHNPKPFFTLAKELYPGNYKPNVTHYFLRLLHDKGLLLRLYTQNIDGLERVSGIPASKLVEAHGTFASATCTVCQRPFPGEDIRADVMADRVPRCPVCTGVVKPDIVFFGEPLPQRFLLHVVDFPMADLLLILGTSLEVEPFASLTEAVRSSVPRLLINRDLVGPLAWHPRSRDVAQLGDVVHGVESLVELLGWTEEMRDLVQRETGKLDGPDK
The experiment in a line: Inhibition of human recombinant SIRT3 using fluorescent peptide substrate by fluorescent assay.

The target of assay [3] is T3, NAD-dependent protein deacetylase sirtuin-1 (Homo sapiens, UniProt Q96EB6).
T3 sequence (Q96EB6 whole entry): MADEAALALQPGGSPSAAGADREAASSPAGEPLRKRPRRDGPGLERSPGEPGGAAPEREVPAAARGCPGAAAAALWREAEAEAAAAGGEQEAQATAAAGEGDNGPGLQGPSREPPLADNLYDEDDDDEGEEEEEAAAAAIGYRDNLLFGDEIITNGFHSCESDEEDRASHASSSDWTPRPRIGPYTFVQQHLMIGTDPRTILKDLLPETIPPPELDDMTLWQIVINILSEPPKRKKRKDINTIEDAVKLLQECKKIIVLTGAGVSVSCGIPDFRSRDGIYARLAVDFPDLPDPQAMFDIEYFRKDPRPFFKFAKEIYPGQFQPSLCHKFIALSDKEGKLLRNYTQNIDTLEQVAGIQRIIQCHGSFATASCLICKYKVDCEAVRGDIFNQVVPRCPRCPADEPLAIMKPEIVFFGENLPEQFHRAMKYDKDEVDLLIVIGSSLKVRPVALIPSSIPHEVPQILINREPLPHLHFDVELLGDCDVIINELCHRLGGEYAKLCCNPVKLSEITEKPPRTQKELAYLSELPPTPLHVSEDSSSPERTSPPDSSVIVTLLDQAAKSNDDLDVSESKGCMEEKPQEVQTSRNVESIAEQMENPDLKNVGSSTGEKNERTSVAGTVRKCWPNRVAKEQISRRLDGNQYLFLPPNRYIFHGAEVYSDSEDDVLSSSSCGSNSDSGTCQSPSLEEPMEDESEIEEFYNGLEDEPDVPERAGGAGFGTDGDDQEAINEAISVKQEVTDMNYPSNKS
The experiment in a line: Inhibition of human recombinant SIRT1 using fluorescent peptide substrate by fluorescent assay. In outline:
as §1

The subject of assay [4] is Midbrain. The experiment in a line: Protection of dopaminergic cell death in rat embryo midbrain transduced with lentivirus encoding alphaSyn-A53T mutant assessed as tyrosine hydroxylase positive cells. The class given is functional, tissue-based. In outline:
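Primary midbrain cultures transduced with α-SynA53T lentivirus (multiplicity of infection = 5) in the presence of vehicle (DMSO) or increasing compound concentrations. Untransduced DMSO-treated (0.2%, v/v) cells served as control. Stained for MAP2 and TH; viability = percentage of MAP2-positive cells also TH-positive. Means ± SEM, N > 3; one-way ANOVA with Dunnett's post hoc test versus α-SynA53T alone.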

For assay [5], the system named is Drosophila. The assay is described as follows: Protective effect against alphaSyn mediated toxicity in wild-type transgenic Drosophila expressing elav-GAL4; UAS-synWT assessed as rescue of dorsomedial neurons after drug administration for the first 20 days of adult life. The class given is functional, organism-based. The method, boiled down:
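Transgenic α-Syn flies were fed compound at 250, 500 or 1000 μM, or DMSO, for the first 20 days of adult life. TH-positive dopamine neurons in the dorsomedial cluster were then assessed in 20-day-old flies. Significance was set at P < 0.01.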

Turning to `N#C/C(=C\c1ccc(-c2cccc(Cl)c2Cl)o1)C(=O)Nc1cccc2cccnc12`, the IC50 in assay [1], in assay [2] and in assay [3] was over 50 µM each time.

Turning to `N#C/C(=C\c1ccc(-c2cccc(Cl)c2Cl)o1)C(=O)Nc1cccc2ncccc12`, the IC50 – broadly, the concentration needed to halve the response being measured – is over 10 µM in assay [1], over 50 µM in assay [2] and over 50 µM in assay [3].

Take `O=C(c1ccc(Cl)cc1)N1CCN(c2ccc([N+](=O)[O-])c3ncccc23)CC1`: the IC50 is 35 µM in assay [1], over 50 µM in assay [2] and over 50 µM in assay [3]. Moreover, the result in assay [4] was Active.

`N#C/C(=C\c1ccc(-c2ccccc2Cl)o1)C(=O)Nc1cccc2ncccc12`: the results for the IC50 in assay [1] and in assay [2] were 5.5 µM and over 50 µM, respectively.

As to `N#C/C(=C\c1ccc(-c2cccc(C(F)(F)F)c2)o1)C(=O)Nc1cccc2cccnc12`, the half-inhibitory concentration (IC50) in assay [1], in assay [2] and in assay [3] was over 50 µM throughout.

As for `N#C/C(=C\c1ccc(-c2cccc(C(F)(F)F)c2)o1)C(=O)Nc1cccc2ncccc12`, the IC50 in assay [1] is 6 µM; in assay [2] it was over 50 µM; in assay [3], over 50 µM.

For `N#C/C(=C\c1ccc(-c2cc(Cl)ccc2Cl)o1)C(=O)Nc1cccc2cccnc12`, the results for the IC50 in assay [1] and in assay [2] were over 50 µM and over 5 µM, respectively.

Turning to `N#C/C(=C\c1ccc(-c2ccccc2Cl)o1)C(=O)Nc1cccc2cccnc12`, the IC50 in assay [1] and in assay [2] was over 50 µM in each case.

As for `N#C/C(=C\c1ccc(-c2cc(Cl)ccc2Cl)o1)C(=O)Nc1cccc2ncccc12`, in assay [5], the Activity result is “Dose-dependent effect”. In assay [4], the outcome was Active. For the same molecule, in assay [3], the half-inhibitory concentration (IC50) was over 50 µM.
